Measurements from ChEMBL document CHEMBL1135120, “Novel lipoic acid analogues that inhibit nitric oxide synthase” (Bioorg Med Chem Lett, 2002).

Experiments:
Nitric oxide synthase 1 [1] = target: T1, Nitric oxide synthase 1 (Homo sapiens, UniProt P29475); assay: In vitro inhibition concentration was evaluated on the effect of conversion by Nitric oxide synthase of [3H]L-arginine into [3H]L-citrulline
Mus musculus [2] = species: Mus musculus; assay: Ability for prevention of GSH depletion was measured in mouse; Not active up to 100 uM; type: functional
Method in brief: (§1)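 Glutamate-challenged HT22 cells; total intracellular GSH measured by enzymatic glutathione assay, i.e. formation of 5-thio-2-nitrobenzoic acid from GSH oxidation by 5,5'-dithiobis(2-nitrobenzoic acid).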

HT22 (Mus musculus) [3] = assay: Neuroprotective effect was measured by its ability to protect mouse hippocampal neuronal HT-22 cell lines from oxidative stress caused by glutamate; Not active up to 100 uM
HT22 (Mus musculus) [4] = assay: Neuroprotective effect was measured by its ability to protect mouse hippocampal neuronal HT-22 cell lines from oxidative stress caused by glutamate
Mus musculus [5] = species: Mus musculus; assay: Ability for prevention of GSH depletion was measured in mouse; type: functional; method in brief: as §1
Nitric oxide synthase 1 [6] = target: T1, Nitric oxide synthase 1; assay: In vitro inhibition concentration was evaluated on the effect of conversion by Nitric Oxide synthase of [3H]L-arginine into [3H]L-citrulline
Nitric oxide synthase 1 [7] = target: T1, Nitric oxide synthase 1; assay: In vitro inhibition concentration was evaluated on the effect of conversion by Nitric Oxide synthase of [3H]L-arginine into [3H]L-citrulline; Not active up to 100 uM

T1 sequence (P29475 whole entry): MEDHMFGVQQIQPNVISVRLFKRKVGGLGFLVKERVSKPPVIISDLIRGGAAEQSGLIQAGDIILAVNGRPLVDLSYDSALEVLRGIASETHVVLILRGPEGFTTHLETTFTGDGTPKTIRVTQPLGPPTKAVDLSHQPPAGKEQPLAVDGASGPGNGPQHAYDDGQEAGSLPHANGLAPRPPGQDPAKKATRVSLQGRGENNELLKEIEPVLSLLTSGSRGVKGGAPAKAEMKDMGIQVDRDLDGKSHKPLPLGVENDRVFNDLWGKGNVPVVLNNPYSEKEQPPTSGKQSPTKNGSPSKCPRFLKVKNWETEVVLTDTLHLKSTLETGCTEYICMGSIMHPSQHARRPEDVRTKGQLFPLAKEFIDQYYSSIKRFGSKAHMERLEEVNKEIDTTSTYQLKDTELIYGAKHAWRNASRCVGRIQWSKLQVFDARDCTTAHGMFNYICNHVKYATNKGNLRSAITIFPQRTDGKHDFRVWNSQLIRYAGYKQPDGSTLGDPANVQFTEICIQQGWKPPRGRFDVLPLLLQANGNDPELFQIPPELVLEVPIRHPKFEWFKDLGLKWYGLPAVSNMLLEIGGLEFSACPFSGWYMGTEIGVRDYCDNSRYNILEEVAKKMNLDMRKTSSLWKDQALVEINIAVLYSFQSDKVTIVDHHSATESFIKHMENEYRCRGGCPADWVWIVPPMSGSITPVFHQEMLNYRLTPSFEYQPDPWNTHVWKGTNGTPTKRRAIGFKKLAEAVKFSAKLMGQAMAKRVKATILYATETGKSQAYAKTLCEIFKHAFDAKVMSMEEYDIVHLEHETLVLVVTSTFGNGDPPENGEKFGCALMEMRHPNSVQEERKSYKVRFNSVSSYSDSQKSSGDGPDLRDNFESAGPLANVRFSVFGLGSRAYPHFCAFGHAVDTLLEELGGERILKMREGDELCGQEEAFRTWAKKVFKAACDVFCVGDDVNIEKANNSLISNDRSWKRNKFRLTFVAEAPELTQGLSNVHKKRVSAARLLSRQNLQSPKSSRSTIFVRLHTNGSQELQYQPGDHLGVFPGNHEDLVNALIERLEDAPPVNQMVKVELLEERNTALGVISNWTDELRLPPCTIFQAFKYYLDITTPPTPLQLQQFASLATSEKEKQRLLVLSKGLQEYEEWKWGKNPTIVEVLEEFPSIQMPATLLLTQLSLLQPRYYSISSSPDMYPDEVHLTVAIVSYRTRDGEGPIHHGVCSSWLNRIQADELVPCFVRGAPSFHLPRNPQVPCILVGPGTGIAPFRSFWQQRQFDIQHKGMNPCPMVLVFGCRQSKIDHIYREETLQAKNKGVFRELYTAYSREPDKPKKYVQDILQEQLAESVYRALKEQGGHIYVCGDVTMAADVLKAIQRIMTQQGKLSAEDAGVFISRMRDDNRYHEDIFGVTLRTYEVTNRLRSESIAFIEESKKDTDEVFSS

IC50 (Nitric oxide synthase 1 [1]) | EC50 (Mus musculus [2]) | EC50 (HT22 (Mus musculus) [3]) | EC50 (HT22 (Mus musculus) [4]) | EC50 (Mus musculus [5]) | IC50 (Nitric oxide synthase 1 [6]) | IC50 (Nitric oxide synthase 1 [7]) | SMILES
4 µM | Not Active | Not Active |  |  |  |  | N=C(Nc1ccccc1)c1cccs1
 |  |  | 11.1 µM | 46.9 µM | 3.5 µM |  | N=C(Nc1ccc(NC(=O)CCCCC2CCSS2)cc1)c1cccs1 (stereo unspecified)
 |  |  | 6.3 µM | 64.8 µM | 2.3 µM |  | NC(=Nc1ccc(CNC(=O)CCCCC2CCSS2)cc1)c1cccs1 (stereo unspecified)
 |  |  | 1.8 µM | 12.3 µM | 1.15 µM |  | N=C(Nc1ccc(CCNC(=O)CC2CCSS2)cc1)c1cccs1 (stereo unspecified)
 |  |  | 19.6 µM | 122 µM |  | Not Active | O=C(O)CCCCC1CCSS1 (stereo not drawn) [LIPOIC ACID, ALPHA]
 |  |  | 9.6 µM | 11.9 µM | 4.4 µM |  | NC(=Nc1ccc(NC(=O)CC2CCSS2)cc1)c1cccs1 (stereo unspecified)
 |  |  | 11.7 µM | 37.1 µM | 1.04 µM |  | N=C(Nc1ccc(CCNC(=O)CCCCC2CCSS2)cc1)c1cccs1 (stereo unspecified)
